# Measured values as given in ChEMBL document CHEMBL4004797, “Design and synthesis of formononetin-dithiocarbamate hybrids that inhibit growth and migration of PC-3 cells via MAPK/Wnt signaling pathways” (Eur J Med Chem, 2017).
# Activity calls are given as the source filed them. No cut-off for these calls is given here.
# What was measured:
# ECa-109 cell line = assay: Cytotoxicity against human EC109 cells assessed as inhibition of cell viability after 48 hrs by MTT assay; assay type: functional, cell-based; conditions: ECa-109, 48 h
# Method in brief: (§1)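 Cells grown in RPMI 1640 with 10% FBS, penicillin and streptomycin at 37 °C under 5% CO2. After 24 h, medium replaced with medium containing various concentrations. Exposure 48 h, then MTT read-out at 570 nm. IC50 is the concentration giving 50% proliferation inhibition, from dose-response curves; mean ± SD of three independent experiments.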
# PC-3 [1] = assay: Cytotoxicity against human PC3 cells assessed as inhibition of cell viability after 48 hrs by MTT assay; assay type: functional, cell-based; conditions: for IC50: PC-3, 48 h; method in brief: as §1
# MGC-803 = assay: Cytotoxicity against human MGC803 cells assessed as inhibition of cell viability after 48 hrs by MTT assay; assay type: functional, cell-based; conditions: MGC-803, 48 h; method in brief: as §1
# PC-3 [2] = assay: Cell cycle arrest in human PC3 cells assessed as accumulation at G2 phase at 0.5 uM after 48 hrs by propidium iodide staining-based flow cytometric method (reference value: 18.31%); assay type: functional
# PC-3 [3] = assay: Upregulation of Bax levels in human PC3 cells at 0.1 to 2.5 uM after 48 hrs by Western blot method; assay type: functional, cell-based
# Method in brief: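 Bax protein measured by Western blot in PC-3 cells after 48 h at 0, 0.1, 0.5 or 2.5 μM: RIPA lysis, SDS-PAGE, nitrocellulose transfer, overnight primary antibody at 4 °C, ECL detection.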
# PC-3 [4] = assay: Induction of apoptosis in human PC3 cells assessed as late apoptotic cells at 0.1 uM after 48 hrs by annexin V-FITC/propidium iodide staining-based flow cytometric method (reference value: 1.3%); assay type: functional
# PC-3 [5] = assay: Induction of apoptosis in human PC3 cells assessed as late apoptotic cells at 2.5 uM after 48 hrs by annexin V-FITC/propidium iodide staining-based flow cytometric method (reference value: 1.3%); assay type: functional
# [6] = biological target: MAP kinase p38 (Homo sapiens) (UniProt O15264+Q15759+Q16539+P53778); assay: Inhibition of p38 phosphorylation in human PC3 cells after 48 hrs by Western blot analysis; assay type: cell-based
# Method in brief: (§2)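 PC-3 cells exposed 48 h to 0, 0.1, 0.5 or 2.5 μM. RIPA lysates, BCA protein assay, SDS-PAGE, nitrocellulose transfer, 5% milk block, primary antibodies overnight at 4 °C against p-ERK, p-c-Jun, c-Myc, p38 and p-p38, secondary 1:5000 for 2 h, ECL detection. Levels quantified from three independent experiments.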
# PC-3 [7] = assay: Cell cycle arrest in human PC3 cells assessed as accumulation at G1 phase at 2.5 uM after 48 hrs by propidium iodide staining-based flow cytometric method (reference value: 54.65%); assay type: functional
# PC-3 [8] = assay: Cell cycle arrest in human PC3 cells assessed as accumulation at G1 phase at 0.1 uM after 48 hrs by propidium iodide staining-based flow cytometric method (reference value: 54.65%); assay type: functional
# PC-3 [9] = assay: Downregulation of CDK4 levels in human PC3 cells after 48 hrs by Western blot method; assay type: functional, cell-based
# Method in brief: (§3)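 PC-3 cells treated 48 h at 0, 0.1, 0.5 or 2.5 μM, then lysed in RIPA buffer with protease inhibitors. Protein measured by BCA, separated by SDS-PAGE, transferred to nitrocellulose, blocked in 5% milk, probed overnight at 4 °C for cyclin D1, CDK4, cyclin A and cyclin B1, detected by ECL. Bands quantified; three independent experiments.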
# PC-3 [10] = assay: Downregulation of TCF4 levels in human PC3 cells after 48 hrs by Western blot method; assay type: functional, cell-based
# Method in brief: (§4)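 Wnt pathway proteins probed by Western blot in PC-3 cells after 48 h at 0, 0.1, 0.5 or 2.5 μM. RIPA lysis, SDS-PAGE, nitrocellulose, overnight primary antibody at 4 °C, ECL detection. Expression quantified from three independent experiments.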
# GES1 = assay: Cytotoxicity against human GES-1 cells assessed as inhibition of cell viability after 48 hrs by MTT assay; assay type: cell-based; conditions: GES1, 48 h; method in brief: as §1
# PC-3 [11] = assay: Induction of apoptosis in human PC3 cells assessed as early apoptotic cells at 0.1 uM after 48 hrs by annexin V-FITC/propidium iodide staining-based flow cytometric method (reference value: 4.7%); assay type: functional
# PC-3 [12] = assay: Cell cycle arrest in human PC3 cells assessed as accumulation at G1 phase at 0.5 uM after 48 hrs by propidium iodide staining-based flow cytometric method (reference value: 54.65%); assay type: functional
# [13] = biological target: Transcription factor Jun (Homo sapiens) (UniProt P05412); assay: Inhibition of c-Jun phosphorylation in human PC3 cells after 48 hrs by Western blot analysis; assay type: cell-based; method in brief: as §2
# PC-3 [14] = assay: Cell cycle arrest in human PC3 cells assessed as accumulation at G2 phase at 2.5 uM after 48 hrs by propidium iodide staining-based flow cytometric method (reference value: 18.31%); assay type: functional
# PC-3 [15] = assay: Induction of apoptosis in human PC3 cells assessed as late apoptotic cells at 0.5 uM after 48 hrs by annexin V-FITC/propidium iodide staining-based flow cytometric method (reference value: 1.3%); assay type: functional
# PC-3 [16] = assay: Anticlonogenic activity against human PC3 cells assessed as colony formation efficiency at 2.5 uM after 1 week by crystal violet staining-based assay relative to control; assay type: functional
# Method in brief: (§5)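 PC-3 cells seeded, grown 24 h, then given fresh medium containing a range of concentrations and treated for one week. Washed with PBS, fixed in 4% paraformaldehyde, stained with 0.1% crystal violet, imaged. Colonies counted and colony formation efficiency calculated relative to control. Three independent experiments.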
# PC-3 [17] = assay: Induction of apoptosis in human PC3 cells assessed as early apoptotic cells at 2.5 uM after 48 hrs by annexin V-FITC/propidium iodide staining-based flow cytometric method (reference value: 4.7%); assay type: functional
# PC-3 [18] = assay: Upregulation of Axin levels in human PC3 cells after 48 hrs by Western blot method; assay type: functional, cell-based; method in brief: as §4
# PC-3 [19] = assay: Anticlonogenic activity against human PC3 cells at 2.5 uM after 1 week by crystal violet staining-based assay; assay type: functional, cell-based; method in brief: as §5
# PC-3 [20] = assay: Induction of apoptosis in human PC3 cells assessed as early apoptotic cells at 0.5 uM after 48 hrs by annexin V-FITC/propidium iodide staining-based flow cytometric method (reference value: 4.7%); assay type: functional
# PC-3 [21] = assay: Cell cycle arrest in human PC3 cells assessed as accumulation at S phase at 0.5 uM after 48 hrs by propidium iodide staining-based flow cytometric method (reference value: 26.54%); assay type: functional
# PC-3 [22] = assay: Cell cycle arrest in human PC3 cells assessed as accumulation at S phase at 2.5 uM after 48 hrs by propidium iodide staining-based flow cytometric method (reference value: 26.54%); assay type: functional
# PC-3 [23] = assay: Cell cycle arrest in human PC3 cells assessed as accumulation at G2 phase at 0.1 uM after 48 hrs by propidium iodide staining-based flow cytometric method (reference value: 18.31%); assay type: functional
# PC-3 [24] = assay: Cell cycle arrest in human PC3 cells assessed as accumulation at S phase at 0.1 uM after 48 hrs by propidium iodide staining-based flow cytometric method (reference value: 26.54%); assay type: functional
# PC-3 [25] = assay: Downregulation of p38 levels in human PC3 cells after 48 hrs by Western blot analysis; assay type: functional, cell-based; method in brief: as §2
# PC-3 [26] = assay: Downregulation of cyclin D1 levels in human PC3 cells after 48 hrs by Western blot method; assay type: functional, cell-based; method in brief: as §3
# [27] = biological target: Myc proto-oncogene protein (Homo sapiens) (UniProt P01106); assay: Inhibition of c-Myc expression in human PC3 cells after 48 hrs by Western blot analysis
# Homo sapiens = species: Homo sapiens; assay: Inhibition of ERK phosphorylation in human PC3 cells after 48 hrs by Western blot analysis; assay type: cell-based; method in brief: as §2
# PC-3 [28] = assay: Antimigratory activity in human PC3 cells at 0.1 to 2.5 uM after 48 hrs by Hoechst 33258 staining-based transwell assay; assay type: functional, cell-based
# Method in brief: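 Transwell migration: upper chamber holds 10^4 PC-3 cells in medium with 1% FBS plus 0, 0.1, 0.5 or 2.5 μM compound. Lower chamber holds medium with 20% FBS as chemoattractant. After 48 h both chambers washed with PBS, stained with Hoechst 33258, and migrated cells counted by high-content imaging. Three independent experiments.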
# PC-3 [29] = assay: Cytotoxicity against human PC3 cells assessed as inhibition of cell growth at 2.5 uM after 6 to 12 hrs by MTT assay; assay type: functional, cell-based
# PC-3 [30] = assay: Downregulation of beta-catenin levels in human PC3 cells after 48 hrs by Western blot method; assay type: functional, cell-based; method in brief: as §4
# Chain of Transcription factor Jun (Homo sapiens) (P05412 whole entry): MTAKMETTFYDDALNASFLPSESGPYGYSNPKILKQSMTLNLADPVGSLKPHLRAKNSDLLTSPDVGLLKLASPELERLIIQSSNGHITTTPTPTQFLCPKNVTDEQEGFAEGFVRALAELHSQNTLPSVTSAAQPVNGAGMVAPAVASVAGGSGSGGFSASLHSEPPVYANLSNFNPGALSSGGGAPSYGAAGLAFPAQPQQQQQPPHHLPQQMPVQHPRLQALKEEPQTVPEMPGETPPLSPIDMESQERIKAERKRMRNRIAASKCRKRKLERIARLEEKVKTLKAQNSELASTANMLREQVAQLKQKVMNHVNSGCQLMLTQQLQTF
# Chain of Myc proto-oncogene protein (Homo sapiens) (P01106 whole entry): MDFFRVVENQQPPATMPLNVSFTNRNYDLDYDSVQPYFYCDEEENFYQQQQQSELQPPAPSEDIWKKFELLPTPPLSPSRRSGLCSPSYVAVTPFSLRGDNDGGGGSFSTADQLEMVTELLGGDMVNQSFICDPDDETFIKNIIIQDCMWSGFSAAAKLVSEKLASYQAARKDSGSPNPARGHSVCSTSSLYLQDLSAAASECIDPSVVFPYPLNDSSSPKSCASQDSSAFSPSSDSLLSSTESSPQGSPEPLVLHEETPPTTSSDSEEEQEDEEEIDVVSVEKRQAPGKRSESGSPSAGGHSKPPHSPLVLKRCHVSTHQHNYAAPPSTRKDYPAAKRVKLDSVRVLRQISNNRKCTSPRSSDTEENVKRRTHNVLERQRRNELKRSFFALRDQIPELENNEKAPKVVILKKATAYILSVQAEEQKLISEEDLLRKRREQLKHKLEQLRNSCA
smiles,measurement,setting,value
COc1ccc(-c2coc3cc(OCCCBr)ccc3c2=O)cc1,IC50,ECa-109 cell line,39.7 µM
same,IC50,PC-3 [1],62.6 µM
same,IC50,MGC-803,64.9 µM
COc1ccc(-c2coc3cc(OCCCCBr)ccc3c2=O)cc1,IC50,ECa-109 cell line,66.3 µM
same,IC50,PC-3 [1],55.6 µM
same,IC50,MGC-803,52.7 µM
COc1ccc(-c2coc3cc(OCCCSC(=S)N4CCN(c5ccccn5)CC4)ccc3c2=O)cc1,IC50,ECa-109 cell line,38.3 µM
same,IC50,PC-3 [1],17.4 µM
same,IC50,MGC-803,42 µM
COc1ccc(-c2coc3cc(OCCCSC(=S)N4CCOCC4)ccc3c2=O)cc1,IC50,ECa-109 cell line,34 µM
same,IC50,PC-3 [1],27.4 µM
same,IC50,MGC-803,49.6 µM
COc1ccc(-c2coc3cc(OCCBr)ccc3c2=O)cc1,IC50,ECa-109 cell line,55.1 µM
same,IC50,PC-3 [1],41.9 µM
same,IC50,MGC-803,> 100 µM
COc1ccc(-c2coc3cc(OCCSC(=S)N4CCN(C(=O)OC(C)(C)C)CC4)ccc3c2=O)cc1,IC50,ECa-109 cell line,4.09 µM
same,IC50,PC-3 [1],3.64 µM
same,IC50,MGC-803,11.6 µM
COc1ccc(-c2coc3cc(OCCCCCBr)ccc3c2=O)cc1,IC50,ECa-109 cell line,59.1 µM
same,IC50,PC-3 [1],44.8 µM
same,IC50,MGC-803,> 100 µM
COc1ccc(-c2coc3cc(OCCCSC(=S)N4CCN(C(C)=O)CC4)ccc3c2=O)cc1,IC50,ECa-109 cell line,24.7 µM
same,IC50,PC-3 [1],4.31 µM
same,IC50,MGC-803,39.4 µM
COc1ccc(-c2coc3cc(OCCCSC(=S)N4CCN(Cc5ccccc5)CC4)ccc3c2=O)cc1,IC50,ECa-109 cell line,25.3 µM
same,IC50,PC-3 [1],14.9 µM
same,IC50,MGC-803,43.8 µM
COc1ccc(-c2coc3cc(OCCCSC(=S)N4CCN(C)CC4)ccc3c2=O)cc1,IC50,ECa-109 cell line,24.2 µM
same,IC50,PC-3 [1],2.21 µM
same,IC50,MGC-803,21.9 µM
O=c1[nH]cc(F)c(=O)[nH]1 [FLUOROURACIL],IC50,ECa-109 cell line,10.3 µM
same,IC50,PC-3 [1],29.3 µM
same,IC50,MGC-803,7.21 µM
COc1ccc(-c2coc3cc(OCCCCSC(=S)N4CCN(C(=O)OC(C)(C)C)CC4)ccc3c2=O)cc1,IC50,ECa-109 cell line,8.84 µM
same,IC50,PC-3 [1],4.61 µM
same,IC50,MGC-803,31.3 µM
COc1ccc(-c2coc3cc(OCCCSC(=S)N4CCCC4)ccc3c2=O)cc1,IC50,ECa-109 cell line,30.8 µM
same,IC50,PC-3 [1],19.4 µM
same,IC50,MGC-803,40 µM
COc1ccc(-c2coc3cc(OCCCSC(=S)N4CCN(C(=O)OC(C)(C)C)CC4)ccc3c2=O)cc1,Activity,PC-3 [2],9.1%
same,Activity,PC-3 [3],inactive
same,Activity,PC-3 [4],1.1%
same,Activity,PC-3 [5],0.9%
same,inhibition,[6],Dose-dependent effect
same,Activity,PC-3 [7],83.32%
same,Activity,PC-3 [8],55.6%
same,Activity,PC-3 [9],Dose-dependent effect
same,Activity,PC-3 [10],Dose-dependent effect
same,IC50,GES1,> 100 µM
same,Activity,PC-3 [11],6.2%
same,IC50,ECa-109 cell line,3.54 µM
same,Activity,PC-3 [12],61.29%
same,inhibition,[13],Dose-dependent effect
same,Activity,PC-3 [14],3.66%
same,Activity,PC-3 [15],1.3%
same,Activity,PC-3 [16],6%
same,Activity,PC-3 [17],5.5%
same,Activity,PC-3 [1],Dose-dependent effect
same,IC50,PC-3 [1],1.97 µM
same,Activity,PC-3 [18],Dose-dependent effect
same,Activity,PC-3 [19],Dose-dependent effect
same,Activity,PC-3 [20],5.7%
same,Activity,PC-3 [21],29.69%
same,Activity,PC-3 [22],10.33%
same,Activity,PC-3 [23],17.3%
same,Activity,PC-3 [24],26.75%
same,Activity,PC-3 [25],Dose-dependent effect
same,Activity,PC-3 [26],Dose-dependent effect
same,inhibition,[27],Dose-dependent effect
same,inhibition,Homo sapiens,Dose-dependent effect
same,IC50,MGC-803,6.07 µM
same,Activity,PC-3 [28],Dose-dependent effect
same,growth inhibition (GI),PC-3 [29],Active
same,Activity,PC-3 [30],Dose-dependent effect
COc1ccc(-c2coc3cc(O)ccc3c2=O)cc1 [FORMONONETIN],IC50,ECa-109 cell line,> 100 µM
same,IC50,PC-3 [1],57 µM
same,IC50,MGC-803,> 100 µM
CCN1CCN(C(=S)SCCCOc2ccc3c(=O)c(-c4ccc(OC)cc4)coc3c2)CC1,IC50,ECa-109 cell line,36.9 µM
same,IC50,PC-3 [1],7.08 µM
same,IC50,MGC-803,54 µM
